Laboratory results reported in ChEMBL document CHEMBL1159012, “Anti-aids agents, 6. Salaspermic acid, an anti-HIV principle from Tripterygium wilfordii, and the structure-activity correlation with its related compounds” (J Nat Prod, 1992).
In brackets after ≈: the same amount, converted by molar mass. Activity calls are given as the source filed them. No cut-off for these calls is given here.

Experiments:
[1] = test system: Human immunodeficiency virus 1; experiment: Antiviral activity against HIV 3B infected human H9 cells assessed as inhibition of p24 antigen release; assay type: functional; settings: Human immunodeficiency virus 1, 3B, read-out: ED50 (the source's name)
Outline: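 H9 lymphocytes (3.5×10^6 cells/ml) exposed to HIV-1 HTLV-IIIB at 0.01-0.1 TCID50/cell for 1 h at 37°, then washed and resuspended at 4×10^5 cells/ml. Mixed with an equal volume of compound diluted in medium and cultured 3 days at 37°. Virus released into the medium measured by p24 antigen capture. EC50 read graphically from a plot of % inhibition versus concentration.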

[2] = test system: H9; experiment: Cytotoxicity against human H9 cells; assay type: cell-based
Outline: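 Uninfected H9 lymphocytes were handled in parallel with the infected cultures: 1 h mock exposure at 37°, washing, resuspension at 4×10^5 cells/ml, and 3 days at 37° with an equal volume of compound diluted in medium. Cell density was counted with a Coulter counter. IC50 was read graphically from a plot of % inhibition versus concentration.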

[3] = target: T1, Human immunodeficiency virus type 1 reverse transcriptase (Human immunodeficiency virus 1, UniProt Q72547); experiment: Inhibition of HIV1 recombinant reverse transcriptase expressed in Escherichia coli using poly(dC)-oligo(dG) template
[4] = target: Human immunodeficiency virus type 1 reverse transcriptase (Human immunodeficiency virus 1) (UniProt Q72547); experiment: Inhibition of HIV1 recombinant reverse transcriptase expressed in Escherichia coli using poly(rU)-oligo(dA) template at 100 ug/ml
[5] = target: Human immunodeficiency virus type 1 reverse transcriptase (Human immunodeficiency virus 1) (UniProt Q72547); experiment: Inhibition of HIV1 recombinant reverse transcriptase expressed in Escherichia coli using poly(rG)-oligo(dC) template at 100 ug/ml
[6] = target: Human immunodeficiency virus type 1 reverse transcriptase (Human immunodeficiency virus 1) (UniProt Q72547); experiment: Inhibition of DNA polymerase activity of HIV1 recombinant reverse transcriptase
Outline: (§1)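 Reverse transcriptase purified from E. coli expressing it: HIV-1 from JM109 carrying pKRT2, HIV-2 from a strain bearing pASRT2. HIV-2 enzyme was run with poly(rC)·oligo(dG). EC50 values were reported.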

[7] = target: Human immunodeficiency virus type 1 reverse transcriptase (Human immunodeficiency virus 1) (UniProt Q72547); experiment: Inhibition of RNAse activity of HIV1 recombinant reverse transcriptase using poly(dT).[3H]poly(rA) template at 100 ug/ml
Outline: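 The RNase H activity of purified HIV-1 reverse transcriptase, expressed in E. coli JM109/pKRT2, was assayed with poly(dT)·[3H]poly(rA) as substrate. Compound was tested at 100 µg/ml.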

[8] = Inhibition of HIV2 reverse transcriptase using poly(rC)-oligo(dG) template; design: species or system Human immunodeficiency virus 2; outline: as §1
[9] = target: T1, Human immunodeficiency virus type 1 reverse transcriptase; experiment: Inhibition of HIV1 recombinant reverse transcriptase expressed in Escherichia coli using poly(rA)-oligo(dT) template
[10] = target: T1, Human immunodeficiency virus type 1 reverse transcriptase; experiment: Inhibition of HIV1 recombinant reverse transcriptase expressed in Escherichia coli using poly(rC)-oligo(dG) template
[11] = target: T1, Human immunodeficiency virus type 1 reverse transcriptase; experiment: Inhibition of HIV1 recombinant reverse transcriptase expressed in Escherichia coli using poly(rU)-oligo(dA) template
[12] = target: T1, Human immunodeficiency virus type 1 reverse transcriptase; experiment: Inhibition of HIV1 recombinant reverse transcriptase expressed in Escherichia coli using poly(rG)-oligo(dC) template

Row | EC50 [1] | SMILES | IC50 [2] | other results
1 | 59 µM | C[C@H]1C(=O)CC[C@@H]2[C@]1(C)CC[C@H]1[C@@]2(C)CC[C@@]2(C)[C@@H]3C[C@@](C)(C(=O)O)CC[C@]3(C)CC[C@]12C | 44 µM | 
2 | 103 µM | C[C@@H]1[C@@]23CC[C@H]4[C@@](C)(CC[C@@]5(C)[C@@H]6C[C@](C)(C(=O)O)CC[C@]6(C)CC[C@]45C)[C@@H]2C[C@@H](O)[C@@]1(O)OC3 | 64 µM | 
3 | 2 µM | C[C@H]1C(=O)CC[C@@H]2[C@]1(C)CC[C@H]1[C@@]2(C)CC[C@@]2(C)[C@@H]3CC(C)(C)CC[C@]3(C)[C@H](O)C[C@]12C | 8 µM | 
4 | > 106 µM | C[C@H]1C(=O)CC[C@H]2[C@]3(C)CC[C@@]4(C)[C@@H]5CC(C)(C)C(=O)C[C@]5(C)C(=O)C[C@]4(C)[C@H]3C[C@@H](O)[C@]12C | 106 µM | 
5 | 11 µM | C[C@H]1C(=O)CC[C@@H]2[C@]1(C)CC[C@H]1[C@@]2(C)CC[C@@]2(C)[C@@H]3C[C@](C)(CO)CC[C@]3(CO)CC[C@]12C | 15 µM | 
6 | 15 µM | C[C@H]1C(=O)CC[C@@H]2[C@]1(C)CC[C@H]1[C@@]2(C)CC[C@@]2(C)[C@@H]3CC(C)(C)CC[C@]3(C(=O)O)CC[C@]12C | 22 µM | 
7 | 13 µM | C[C@H]1C(=O)CC[C@@H]2[C@]1(C)CC[C@H]1[C@@]2(C)CC[C@@]2(C)[C@@H]3C[C@@](C)(CO)CC[C@]3(CO)CC[C@]12C | 20 µM | 
8 | 4 µM | C[C@H]1C(=O)CC[C@@H]2[C@]1(C)CC[C@H]1[C@@]2(C)CC[C@@]2(C)[C@@H]3CC(C)(C)CC[C@]3(CO)CC[C@]12C [CANOPHYLLOL] | 18 µM | 
9 | 66 µM | C[C@H]1C(=O)CC[C@@H]2[C@]1(C)CC[C@H]1[C@@]2(C)CC[C@@]2(C)[C@@H]3C[C@](C)(C(=O)O)CC[C@]3(C)CC[C@]12C [MAYTENOIC ACID] | 44 µM | 

Row | SMILES | EC50 [1] | IC50 [2] | other results
10 | C[C@H]1C(=O)CC[C@@H]2[C@]1(C)CC[C@H]1[C@@]2(C)CC[C@@]2(C)[C@@H]3CC(C)(C)CC[C@]3(OO)CC[C@]12C | 38 µM | 38 µM | 
11 | C[C@@H]1[C@@]23CC[C@H]4[C@@](C)(CC[C@@]5(C)[C@@H]6C[C@](C)(C(=O)O)CC[C@]6(C)CC[C@]45C)[C@@H]2CC[C@@]1(O)OC3 [SALASPERMIC ACID] | 10 µM | 53 µM | EC50 [3]: 159 µM; inhibition [4]: 37%; inhibition [5]: 4%; Activity [6]: Active; Activity [7]: inactive; EC50 [8]: 100 µg/mL (≈ 212 µM); EC50 [9]: 33.8 µM; EC50 [10]: 31.7 µM; EC50 [11]: > 212 µM; EC50 [12]: > 212 µM
